Laboratory results published in ChEMBL document CHEMBL4033799, “Stable and Long-Lasting, Novel Bicyclic Peptide Plasma Kallikrein Inhibitors for the Treatment of Diabetic Macular Edema” (J Med Chem, 2018).
Values belong to the molecule of their own block, whether it stands above or below them. *1 amine or outer side, *2 acyl side, *3 side chain or, on linkers, in order; H or OH if unused. Where a SMILES comes first, the peptide text is derived from it. Bridges are numbered along the chain shown (N, C = ends). Roman numbers before positions name the chains, in order. [ ]: non-standard residue; d: D form. ξ: configuration not given here. X1 = CC(=O)N[C@@H](CSCc1cc(C[*:1])cc(C[*:2])c1)C(=O)O; TBMB = c1c(C[*:1])cc(C[*:3])cc1C[*:2]; hArg = N=C(N)NCCCC[C@H](N)C(=O)O; ξAze = O=C(O)C1CCN1

Experiments:
[1] = target: Plasma kallikrein (Rattus norvegicus, UniProt P14272); test: Inhibition of recombinant Sprague-Dawley rat plasma kallikrein using fluorogenic H-Pro-Phe-Arg-AMC peptide as substrate preincubated for 15 mins followed by substrate addition measured by fluorescence-based assay; settings: read-out: Ki(app)
[2] = target: Plasma kallikrein (Homo sapiens, UniProt P03952); test: Inhibition of human plasma kallikrein using fluorogenic H-Pro-Phe-Arg-AMC peptide as substrate preincubated for 15 mins followed by substrate addition measured by fluorescence-based assay; settings: read-out: Ki(app)
[3] = Inhibition of rabbit plasma kallikrein using fluorogenic H-Pro-Phe-Arg-AMC peptide as substrate preincubated for 15 mins followed by substrate addition measured by fluorescence-based assay; parameters: species or system Oryctolagus cuniculus; settings: read-out: Ki(app)
In short: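 Assays ran at 25 °C in 50 mM Tris-HCl, 250 mM NaCl, 1.5 μM BSA, pH 7.5. PKal (nominal 1–2 nM) was preincubated 15 min with serially diluted peptide. […] Human PKal was purified from plasma; rat PKal was made in-house or bought; other species were purified in-house from kaolin-activated plasma.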

[4] = target: (UniProt A0A8D1M4K5); test: Inhibition of pig plasma kallikrein using fluorogenic H-Pro-Phe-Arg-AMC peptide as substrate preincubated for 15 mins followed by substrate addition measured by fluorescence-based assay; parameters: species or system Sus scrofa; settings: read-out: Ki(app)
[5] = Aqueous solubility of the compound in buffer; type: physicochemical
[6] = tested on: Plasma; test: (§1) Drug level in rat plasma treated with (3S,6S,9R,12S,15S,18S,21S,24S,27R)-15-((1H-imidazol-5-yl)methyl)-1-((S)-1-((S)-2-((S)-2-((R)-2-acetamido-3-mercaptopropanamido)-3-hydroxypropanamido)-3-(1H-indol-3-yl)propanoyl)pyrrolidin-2-yl)-18-(3-amino-3-oxopropyl)-21-(carboxymethyl)-6-(3-guanidinopropyl)-12,24-diisobutyl-9,27-bis(mercaptomethyl)-3-methyl-1,4,7,10,13,16,19,22,25-nonaoxo-2,5,8,11,14,17,20,23,26-nonaazaoctacosan-28-oic acid at 50 uM after 18 hrs by MALDI-TOF analysis; type: ADME, cell-free
In short: (§2)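 Peptide from a 1 mM DMSO stock was diluted to 50 μM in citrated mouse, rat or human plasma and incubated at 37 °C for up to 2 days. Samples taken at time points were quenched in 1:1 acetonitrile/methanol and centrifuged. The supernatant was mixed with ammonium bicarbonate in acetonitrile/water, and parent peptide and metabolites were detected by MALDI-TOF.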

[7] = tested on: Plasma; test: as §1, with “human” for “rat”; type: ADME, cell-free; in short: as §2

Chain of Plasma kallikrein (Homo sapiens, UniProt P03952) (P03952 20-390 limits assumed): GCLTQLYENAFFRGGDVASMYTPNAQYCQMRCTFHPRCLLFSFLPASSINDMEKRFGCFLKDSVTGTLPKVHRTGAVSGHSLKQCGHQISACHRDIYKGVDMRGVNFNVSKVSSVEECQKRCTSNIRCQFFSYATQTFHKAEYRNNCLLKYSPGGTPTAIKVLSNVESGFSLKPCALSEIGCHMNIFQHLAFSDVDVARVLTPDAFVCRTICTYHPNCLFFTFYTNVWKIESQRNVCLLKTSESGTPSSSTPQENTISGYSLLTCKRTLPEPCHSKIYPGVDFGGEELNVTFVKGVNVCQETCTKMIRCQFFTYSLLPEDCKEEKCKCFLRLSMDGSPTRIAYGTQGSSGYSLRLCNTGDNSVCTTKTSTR
Chain of Plasma kallikrein (Homo sapiens, UniProt P03952) (P03952 391-638 limits assumed): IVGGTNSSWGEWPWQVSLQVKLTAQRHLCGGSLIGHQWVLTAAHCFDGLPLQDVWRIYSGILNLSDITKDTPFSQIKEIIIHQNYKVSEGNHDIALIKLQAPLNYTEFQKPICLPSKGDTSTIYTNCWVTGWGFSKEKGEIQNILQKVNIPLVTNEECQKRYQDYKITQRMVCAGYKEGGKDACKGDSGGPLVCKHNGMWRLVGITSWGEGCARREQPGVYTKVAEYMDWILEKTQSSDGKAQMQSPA
Chain of Plasma kallikrein (Rattus norvegicus, UniProt P14272) (P14272 20-390 limits assumed): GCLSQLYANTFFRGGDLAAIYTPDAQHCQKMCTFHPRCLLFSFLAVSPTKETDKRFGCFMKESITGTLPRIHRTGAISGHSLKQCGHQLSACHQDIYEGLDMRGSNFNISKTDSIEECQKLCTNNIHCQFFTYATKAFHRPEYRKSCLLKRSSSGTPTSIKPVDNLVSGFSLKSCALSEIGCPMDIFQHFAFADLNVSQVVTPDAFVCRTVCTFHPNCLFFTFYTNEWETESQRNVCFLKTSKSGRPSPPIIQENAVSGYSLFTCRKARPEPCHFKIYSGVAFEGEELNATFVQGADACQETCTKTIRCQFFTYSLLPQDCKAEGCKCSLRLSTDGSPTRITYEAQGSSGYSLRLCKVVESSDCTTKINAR
Chain of Plasma kallikrein (Rattus norvegicus, UniProt P14272) (P14272 391-638 limits assumed): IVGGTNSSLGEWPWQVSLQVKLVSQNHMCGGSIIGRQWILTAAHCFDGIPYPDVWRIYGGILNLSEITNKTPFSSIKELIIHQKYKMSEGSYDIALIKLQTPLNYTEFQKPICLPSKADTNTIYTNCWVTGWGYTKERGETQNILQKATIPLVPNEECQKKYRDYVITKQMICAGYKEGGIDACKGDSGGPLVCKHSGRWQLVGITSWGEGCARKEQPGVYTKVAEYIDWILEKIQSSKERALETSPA

Ki [1]: 11 nM
Ki [2]: 0.39 nM
Ki [3]: 84 nM
Ki [4]: 22 nM
Compound: CC(=O)N[C@H]1CSCc2cc3cc(c2)CSC[C@H](NC(=O)[C@H](CCCNC(=N)N)NC(=O)[C@H](Cc2ccc(O)cc2)NC(=O)[C@@H]2CCCN2C(=O)[C@H](Cc2ccccc2)NC(=O)[C@H](CO)NC1=O)C(=O)N[C@@H](CC(C)C)C(=O)N[C@@H](Cc1cnc[nH]1)C(=O)N[C@@H](CCC(N)=O)C(=O)N[C@@H](CC(=O)O)C(=O)N[C@@H](CC(C)C)C(=O)N[C@H](C(=O)O)CSC3 (Ac-CSFPYRCLHQDLC-OH; linker 1-7-13 via TBMB)

Ki [1]: 0.9 nM
Ki [2]: 0.07 nM
Compound: CC(C)C[C@@H]1NC(=O)[C@H](CC(=O)O)NC(=O)[C@H](CCC(N)=O)NC(=O)[C@H](Cc2cnc[nH]2)NC(=O)[C@H](CC(C)C)NC(=O)[C@@H]2CSCc3cc(cc(c3)CSC[C@@H](C(=O)N[C@@H](C)C(=O)O)NC1=O)CSC[C@H](NC(=O)[C@H](C)N)C(=O)N[C@@H](CO)C(=O)N[C@@H](Cc1c[nH]c3ccccc13)C(=O)N1CCC[C@H]1C(=O)N[C@@H](C)C(=O)N[C@@H](CCCNC(=N)N)C(=O)N2 (H-ACSWPARCLHQDLCA-OH; linker 2-8-14 via TBMB)

Ki [2]: 1.3 nM
Compound: CC(=O)N[C@H]1CSCc2cc3cc(c2)CSC[C@H](NC(=O)[C@H](CCCNC(=N)N)NC(=O)[C@H](Cc2ccc(O)cc2)NC(=O)[C@@H]2CCCN2C(=O)[C@H](Cc2ccccc2)NC(=O)[C@H](CO)NC1=O)C(=O)N[C@@H](C)CN[C@@H](Cc1cnc[nH]1)C(=O)N[C@@H](CCC(N)=O)C(=O)N[C@@H](CC(=O)O)C(=O)N[C@@H](CC(C)C)C(=O)N[C@H](C(=O)O)CSC3

Ki [2]: 0.21 nM
Compound: CC(=O)N[C@H]1CSCc2cc3cc(c2)CSC[C@H](NC(=O)[C@H](CCCCNC(=N)N)NC(=O)[C@H](Cc2ccc(O)cc2)NC(=O)C2CCN2C(=O)[C@H](Cc2ccccc2)NC(=O)[C@H](CO)NC1=O)C(=O)N[C@@H](CC(C)C)C(=O)N[C@@H](Cc1cnc[nH]1)C(=O)N[C@@H](CCC(N)=O)C(=O)N[C@@H](CC(=O)O)C(=O)N[C@@H](CC(C)C)C(=O)N[C@H](C(=O)O)CSC3 (stereo partly drawn) (Ac-CSF[ξAze]Y[hArg]CLHQDLC-OH; linker 1-7-13 via TBMB)

Ki [2]: 0.06 nM
Compound: CC(=O)N[C@H]1CSCc2cc3cc(c2)CSC[C@H](NC(=O)[C@H](CCCNC(=N)N)NC(=O)[C@H](C)NC(=O)C2CCN2C(=O)[C@H](Cc2c[nH]c4ccccc24)NC(=O)[C@H](CO)NC1=O)C(=O)N[C@@H](CC(C)C)C(=O)N[C@@H](Cc1cnc[nH]1)C(=O)N[C@@H](CCC(N)=O)C(=O)N[C@@H](CC(=O)O)C(=O)N[C@@H](CC(C)C)C(=O)N[C@H](C(=O)O)CSC3 (stereo partly drawn) (Ac-CSW[ξAze]ARCLHQDLC-OH; linker 1-7-13 via TBMB)

Ki [2]: 0.14 nM
Compound: CC(=O)N[C@H]1CSCc2cc3cc(c2)CSC[C@H](NC(=O)[C@H](CCCCNC(=N)N)NC(=O)[C@H](C)NC(=O)C2CCN2C(=O)[C@H](Cc2c[nH]c4ccccc24)NC(=O)[C@H](CO)NC1=O)C(=O)N[C@@H](CC(C)C)C(=O)N[C@@H](Cc1cnc[nH]1)C(=O)N[C@@H](CCC(N)=O)C(=O)N[C@@H](CC(=O)O)C(=O)N[C@@H](CC(C)C)C(=O)N[C@H](C(=O)O)CSC3 (stereo partly drawn) (Ac-CSW[ξAze]A[hArg]CLHQDLC-OH; linker 1-7-13 via TBMB)

Second part, the molecule before the results:

Compound: CC[C@H](C)[C@@H]1NC(=O)[C@H](CC(=O)O)NC(=O)[C@@H]2CCCN2C(=O)[C@H](Cc2ccc(O)cc2)NC(=O)[C@H](Cc2ccc(O)cc2)NC(=O)[C@H](C(C)C)NC(=O)[C@@H]2CSCc3cc(cc(c3)CSC[C@@H](C(=O)N[C@@H](C)C(=O)O)NC1=O)CSC[C@H](NC(=O)[C@H](C)N)C(=O)N[C@@H](CO)C(=O)N[C@@H](Cc1ccccc1)C(=O)N1CCC[C@H]1C(=O)N[C@@H](Cc1ccc(O)cc1)C(=O)N[C@@H](CCCNC(=N)N)C(=O)N2 (H-ACSFPYRCVYYPDICA-OH; linker 2-8-15 via TBMB)
solubility [5]: Insoluble

Compound: CC(=O)N[C@H]1CSCc2cc(CSC[C@H](NC(=O)[C@H](CC(C)C)NC(=O)[C@@H](N)CC(=O)O)C(=O)O)cc(c2)CSC[C@@H](C(=O)N[C@@H](CC(C)C)C(=O)O)NC(=O)[C@H](CCCNC(=N)N)NC(=O)[C@H](C)NC(=O)[C@@H]2CCCN2C(=O)[C@H](Cc2c[nH]c3ccccc23)NC(=O)[C@H](CO)NC1=O
Drug metabolism [6]: Metabolite_Detected

Compound: CC(=O)N[C@@H](CSCc1cc2cc(c1)CSC[C@H](N)C(=O)N[C@@H](CC(C)C)C(=O)N[C@@H](Cc1cnc[nH]1)C(=O)N[C@@H](CCC(N)=O)C(=O)N[C@@H](CC(=O)O)C(=O)N[C@@H](CC(C)C)C(=O)N[C@H](C(=O)O)CSC2)C(=O)N[C@@H](CO)C(=O)O
Drug metabolism [7]: Metabolite_Detected

Compound: CC(=O)N[C@H]1CSCc2cc(cc(CSC[C@H](NC(=O)[C@H](CC(C)C)NC(=O)[C@@H](N)CC(=O)O)C(=O)O)c2)CSC[C@@H](C(=O)O)NC(=O)[C@H](CCCNC(=N)N)NC(=O)[C@H](C)NC(=O)[C@@H]2CCCN2C(=O)[C@H](Cc2c[nH]c3ccccc23)NC(=O)[C@H](CO)NC1=O
Drug metabolism [6]: Metabolite_Detected

Compound: CC[C@H](C)[C@@H]1NC(=O)[C@H](CC(=O)O)NC(=O)[C@@H]2CCCN2C(=O)[C@H](Cc2ccc(O)cc2)NC(=O)[C@H](Cc2ccc(O)cc2)NC(=O)[C@H](C(C)C)NC(=O)[C@@H]2CSCc3cc(cc(c3)CSC[C@@H](C(=O)N[C@@H](C)C(=O)O)NC1=O)CSC[C@H](NC(=O)[C@H](C)N)C(=O)N[C@@H](CC(N)=O)C(=O)N[C@@H](CC(N)=O)C(=O)N[C@@H](Cc1ccccc1)C(=O)N1CCC[C@H]1C(=O)N[C@@H](Cc1ccccc1)C(=O)N[C@@H](CCCNC(=N)N)C(=O)N2 (H-ACNNFPFRCVYYPDICA-OH; linker 2-9-16 via TBMB)
Ki [2]: 0.44 nM

Compound: CC(=O)N[C@@H](CSCc1cc2cc(c1)CSC[C@H](N)C(=O)N[C@@H](CC(C)C)C(=O)N[C@@H](Cc1cnc[nH]1)C(=O)N[C@@H](CCC(N)=O)C(=O)N[C@@H](CC(=O)O)C(=O)N[C@@H](CC(C)C)C(=O)N[C@H](C(=O)O)CSC2)C(=O)N[C@@H](CO)C(=O)N[C@@H](Cc1c[nH]c2ccccc12)C(=O)N1CCC[C@H]1C(=O)N[C@@H](C)C(=O)O (I: H-CLHQDLC-OH / II: Ac-CSWPA-OH; linker I:1-I:7-II:1 via TBMB)
Drug metabolism [7]: Metabolite_Detected

Compound: CC(=O)N[C@H]1CSCc2cc(cc(CSC[C@H](NC(=O)[C@H](CC(C)C)NC(=O)[C@H](CC(=O)O)NC(=O)[C@H](CCC(N)=O)NC(=O)[C@@H](N)Cc3cnc[nH]3)C(=O)O)c2)CSC[C@@H](C(=O)O)NC(=O)[C@H](CCCNC(=N)N)NC(=O)[C@H](C)NC(=O)[C@@H]2CCCN2C(=O)[C@H](Cc2c[nH]c3ccccc23)NC(=O)[C@H](CO)NC1=O (I: Ac-CSWPARC-OH / II: H-HQDLC-OH; linker I:1-I:7-II:5 via TBMB)
Drug metabolism [6]: Metabolite_Detected

Compound: CC(=O)N[C@@H](CSCc1cc2cc(c1)CSC[C@H](N)C(=O)N[C@@H](CC(C)C)C(=O)N[C@@H](Cc1cnc[nH]1)C(=O)N[C@@H](CCC(N)=O)C(=O)N[C@@H](CC(=O)O)C(=O)N[C@@H](CC(C)C)C(=O)N[C@H](C(=O)O)CSC2)C(=O)O (H-CLHQDLC-OH; linker 1-7 via X1)
Drug metabolism [7]: Metabolite_Detected
